The source of these data is ChEMBL document CHEMBL4007477, “Novel 2-phenyl-4,5,6,7-tetrahydro[b]benzothiophene analogues as selective COX-2 inhibitors: Design, synthesis, anti-inflammatory evaluation, and molecular docking studies” (Bioorg Med Chem Lett, 2017).

In data set [1] the target is T1, COX1 (Prostaglandin G/H synthase 1) (Ovis aries, UniProt P05979).
T1 sequence (P05979 whole entry): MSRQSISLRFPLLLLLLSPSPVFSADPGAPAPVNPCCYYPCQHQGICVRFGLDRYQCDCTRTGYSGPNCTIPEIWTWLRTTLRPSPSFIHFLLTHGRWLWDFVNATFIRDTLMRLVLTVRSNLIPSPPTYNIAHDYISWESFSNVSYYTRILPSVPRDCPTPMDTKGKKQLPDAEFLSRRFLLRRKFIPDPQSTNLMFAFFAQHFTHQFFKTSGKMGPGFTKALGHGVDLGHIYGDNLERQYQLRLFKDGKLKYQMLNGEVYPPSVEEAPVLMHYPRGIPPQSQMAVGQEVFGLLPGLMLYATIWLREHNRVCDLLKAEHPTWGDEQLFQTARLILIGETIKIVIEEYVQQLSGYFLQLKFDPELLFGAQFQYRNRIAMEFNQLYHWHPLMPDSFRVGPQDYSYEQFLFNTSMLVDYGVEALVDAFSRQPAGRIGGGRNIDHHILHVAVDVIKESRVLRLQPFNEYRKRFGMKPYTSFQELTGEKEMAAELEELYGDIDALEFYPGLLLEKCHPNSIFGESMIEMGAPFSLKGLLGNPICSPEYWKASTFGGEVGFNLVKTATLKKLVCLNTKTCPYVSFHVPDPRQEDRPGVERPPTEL
The data set can be described thus: Inhibition of ovine COX1 at 60 uM using arachidonic acid as substrate preincubated for 5 mins followed by substrate addition measured after 2 mins by ADHP probe-based fluorescence assay relative to control. Particulars: sheep, ovine COX1 enzyme.

Data set [2] concerns the target T2, Prostaglandin G/H synthase 2 (Homo sapiens) (UniProt P35354).
T2 sequence (whole entry): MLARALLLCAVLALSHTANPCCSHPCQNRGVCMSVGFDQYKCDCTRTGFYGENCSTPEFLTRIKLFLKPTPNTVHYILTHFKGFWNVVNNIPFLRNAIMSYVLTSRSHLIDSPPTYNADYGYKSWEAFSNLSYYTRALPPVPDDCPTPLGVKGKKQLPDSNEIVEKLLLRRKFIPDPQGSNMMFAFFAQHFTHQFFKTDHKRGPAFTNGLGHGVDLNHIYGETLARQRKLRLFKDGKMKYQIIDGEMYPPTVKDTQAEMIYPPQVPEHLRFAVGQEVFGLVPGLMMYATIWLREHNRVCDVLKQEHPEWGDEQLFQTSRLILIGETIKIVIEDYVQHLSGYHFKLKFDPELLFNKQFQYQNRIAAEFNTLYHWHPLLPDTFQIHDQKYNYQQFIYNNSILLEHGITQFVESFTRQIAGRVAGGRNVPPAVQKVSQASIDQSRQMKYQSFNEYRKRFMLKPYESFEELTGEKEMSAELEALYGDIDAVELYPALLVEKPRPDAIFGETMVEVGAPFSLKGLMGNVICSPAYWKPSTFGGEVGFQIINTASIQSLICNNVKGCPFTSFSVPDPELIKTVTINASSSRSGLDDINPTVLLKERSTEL
The conditions noted are these: at 60 µM.

For data set [3], the system named is Rattus norvegicus. The data set can be described thus: Antiinflammatory activity in carrageenan-induced Wistar rat paw edema model assessed as rise in paw volume at 150 ug/kg administered 1 hr followed by carrageenan challenge measured at 360 mins by plethysmometer (reference value: 49.3%). The format is functional. A general note: In the carrageenan paw model, swelling and tenderness develop within hours.

Data set [4] relates to Rattus norvegicus. The data set can be described thus: Antiinflammatory activity in carrageenan-induced Wistar rat paw edema model assessed as rise in paw volume at 150 ug/kg administered 1 hr followed by carrageenan challenge measured at 180 mins by plethysmometer (reference value: 60.1%). The format is functional.
Data set [5] is described as follows: Selectivity index, ratio of IC50 for ovine COX1 to IC50 for human recombinant COX2. An outline of the steps: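 Selectivity index computed as COX-1 IC₅₀ / COX-2 IC₅₀, using ovine COX-1 and human recombinant COX-2. Each IC₅₀ is a mean of two determinations.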
The subject of data set [6] is Rattus norvegicus. Kind of data set: Antiinflammatory activity in carrageenan-induced Wistar rat paw edema model assessed as rise in paw volume at 150 ug/kg administered 1 hr followed by carrageenan challenge measured at 30 mins by plethysmometer (reference value: 49.5%). The class given is functional.
The target of data set [7] is T3, Prostaglandin G/H synthase 1 (Ovis aries, UniProt P05979).
T3 sequence (P05979 whole entry): T1 sequence (P05979 whole entry)
The data set can be described thus: Inhibition of ovine COX1 using arachidonic acid as substrate preincubated for 5 mins followed by substrate addition measured after 2 mins by ADHP probe-based fluorescence assay.

Data set [8] can be described thus: Cytotoxicity against mouse RAW264.7 cells assessed as cell viability at 80 uM after 24 hrs by MTT assay relative to control. The format is cell-based. Particulars: read-out: Activity. An outline of the steps:
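MTT viability in RAW 264.7 cells after 24 h exposure to 5, 10, 20, 40, 80 and 160 µM compound.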
For orientation: Tetrazolium assays rely on reduction of a dye to a coloured formazan, in cell work by metabolically active cells.

Data set [9] has as its system Rattus norvegicus. Kind of data set: Antiinflammatory activity in carrageenan-induced Wistar rat paw edema model assessed as rise in paw volume at 150 ug/kg administered 1 hr followed by carrageenan challenge measured at 60 mins by plethysmometer (reference value: 52.8%). The class given is functional.
In data set [10] the target is T4, Prostaglandin G/H synthase 2 (Homo sapiens, UniProt P35354).
T4 sequence (P35354 whole entry): T2 sequence (whole entry)
The data set can be described thus: Inhibition of human recombinant COX2 using arachidonic acid as substrate preincubated for 5 mins followed by substrate addition measured after 2 mins by ADHP probe-based fluorescence assay.

The inhibition is the drop in the measured response relative to a control, in per cent. In data set [1], `COC(=O)c1ccc(OC(=O)c2c(-c3ccccc3)sc3c2CCCC3)cc1` yielded an inhibition at 2 min, 60 µM of 68.9%. The same molecule came in with an inhibition in data set [2] of 56.5%.
A word on the IC50: it is the concentration that gives 50% inhibition. Regarding `O=C(Oc1ccccc1)c1c(-c2ccccc2)sc2c1CCCC2`, the Activity stood at 37% in the data set with Rattus norvegicus [3], 27% with Rattus norvegicus [4], 10.6% in the data set with Rattus norvegicus [6] and 30.2% in the data set with Rattus norvegicus [9]. The inhibition at 2 min, 60 µM in data set [1] amounted to 47.1%. For the same molecule, the Ratio IC50 in data set [5] stood at 184. For the same molecule, the inhibition in [2] came out at 97.6%. In addition, the results for the IC50 in [7] and in data set [10] were 61.2 µM and 0.33 µM, respectively. For the same molecule, the viability at 24 h, 80 µM in data set [8] is 50.8%.
Turning to `NS(=O)(=O)c1ccc(OC(=O)c2c(-c3ccccc3)sc3c2CCCC3)cc1`, the Activity with Rattus norvegicus [3] amounted to 31.3%; with Rattus norvegicus [4], 21.1%; in the data set on Rattus norvegicus [6], 21.4%; in the data set with Rattus norvegicus [9], 21.6%. For the same molecule, the inhibition at 2 min, 60 µM in [1] amounted to 69.3%. Moreover, the Ratio IC50 in data set [5] was found to be 54.7. The same molecule gave an inhibition in data set [2] of 89.4%. Further, the IC50 in [7] was determined as 37 µM; in data set [10], 0.67 µM. Further, the viability at 24 h, 80 µM in data set [8] was 83.7%.
Regarding `COc1ccc(OC(=O)c2c(-c3ccccc3)sc3c2CCCC3)cc1`, in data set [1], the inhibition at 2 min, 60 µM was 10.7%. The inhibition in data set [2] turned out to be 41%.
As for `COC(=O)Cc1ccc(OC(=O)c2c(-c3ccccc3)sc3c2CCCC3)cc1`, in data set [1], the inhibition at 2 min, 60 µM turned out to be 7.81%. For the same molecule, the inhibition in [2] was found to be 15%.
`O=C(Oc1ccc([N+](=O)[O-])cc1)c1c(-c2ccccc2)sc2c1CCCC2` returned an inhibition at 2 min, 60 µM in data set [1] of 19.3%. This molecule also yielded an inhibition in data set [2] of 16.5%.
For the molecule `NC(=O)Cc1ccc(OC(=O)c2c(-c3ccccc3)sc3c2CCCC3)cc1`, the inhibition at 2 min, 60 µM in data set [1] was 1.43%. For the same molecule, the inhibition in data set [2] was found to be 38.3%.
Consider `CC(C)(C)c1ccc(OC(=O)c2c(-c3ccccc3)sc3c2CCCC3)cc1`, for which the inhibition at 2 min, 60 µM in data set [1] is 8.1%. Also, in data set [2], the inhibition stood at 3.1%.
As for `Cc1ccc(-c2cc(C(F)(F)F)nn2-c2ccc(S(N)(=O)=O)cc2)cc1` [CELECOXIB], the Activity in the data set on Rattus norvegicus [3] amounted to 26.6%; with Rattus norvegicus [4] it was 19.7%; with Rattus norvegicus [6], 5.8%; in the data set on Rattus norvegicus [9] it was 16.2%. Besides, in data set [8], the viability at 24 h, 80 µM turned out to be 33.9%.
Turning to `O=C(Oc1ccc(Br)cc1)c1c(-c2ccccc2)sc2c1CCCC2`, the inhibition at 2 min, 60 µM in [1] came out at 35.5%. Also, the inhibition in data set [2] amounted to 18.5%.
As to `Nc1ccc(OC(=O)c2c(-c3ccccc3)sc3c2CCCC3)cc1`, the Activity with Rattus norvegicus [3] came to 39.9%; in the data set on Rattus norvegicus [4], 44.9%; with Rattus norvegicus [6], 29%; in the data set with Rattus norvegicus [9], 33.1%. In data set [1], this molecule displayed an inhibition at 2 min, 60 µM of 88.3%. The molecule also had an inhibition in data set [2] of 32.3%.
For `CC(=O)c1ccc(OC(=O)c2c(-c3ccccc3)sc3c2CCCC3)cc1`, the Activity stood at 54.2% in the data set on Rattus norvegicus [3], 55.2% with Rattus norvegicus [4], 24.7% in the data set on Rattus norvegicus [6] and 37.1% in the data set on Rattus norvegicus [9]. For the same molecule, the inhibition at 2 min, 60 µM in data set [1] stood at 10.3%. Further, the inhibition in data set [2] was determined as 8.04%.
Consider `N#Cc1ccc(OC(=O)c2c(-c3ccccc3)sc3c2CCCC3)cc1`, for which the Activity in the data set with Rattus norvegicus [3] is reported as 28.5%; in the data set on Rattus norvegicus [4], 21.4%; in the data set on Rattus norvegicus [6], 13.6%; in the data set with Rattus norvegicus [9] it was 22%. In [1], this molecule gave an inhibition at 2 min, 60 µM of 76%. Besides, in data set [2], the inhibition amounted to 83.7%.
With `CC(=O)c1cccc(OC(=O)c2c(-c3ccccc3)sc3c2CCCC3)c1`, the Activity in the data set on Rattus norvegicus [3] is 30.3%; in the data set on Rattus norvegicus [4] it was 30.5%; in the data set with Rattus norvegicus [6], 28.9%; with Rattus norvegicus [9], 30.8%. This molecule also yielded an inhibition at 2 min, 60 µM in data set [1] of 73.5%. The Ratio IC50 in [5] turned out to be 92.7. The inhibition in data set [2] came out at 93.5%. The IC50 in data set [7] is 29.6 µM; in data set [10], 0.31 µM. Besides, in data set [8], the viability at 24 h, 80 µM came out at 64.5%.
In data set [1], `Cc1ccc(OC(=O)c2c(-c3ccccc3)sc3c2CCCC3)cc1` came in with an inhibition at 2 min, 60 µM of 64%. The molecule also had an inhibition in data set [2] of 47.2%.
The corresponding values for `O=C(Oc1ccc(Cl)cc1)c1c(-c2ccccc2)sc2c1CCCC2` are 72.4% and 36.8%.
`CC(=O)Nc1ccc(OC(=O)c2c(-c3ccccc3)sc3c2CCCC3)cc1`: the Activity in the data set with Rattus norvegicus [3] was 37%; in the data set with Rattus norvegicus [4], 27%; in the data set with Rattus norvegicus [6] it was 10.6%; with Rattus norvegicus [9], 30.2%. Moreover, the inhibition at 2 min, 60 µM in data set [1] came to 36.8%. Further, the Ratio IC50 in data set [5] was found to be 48.8. The molecule further gave an inhibition in data set [2] of 75.7%. Also, the concentration for half-maximal inhibition (IC50) in [7] came to 68.8 µM; in [10], 1.4 µM. Further, the viability at 24 h, 80 µM in [8] came out at 41.3%.
As for `O=Cc1ccc(OC(=O)c2c(-c3ccccc3)sc3c2CCCC3)cc1`, the inhibition at 2 min, 60 µM in data set [1] was 11.6%. The same molecule yielded an inhibition in data set [2] of 10.7%.
